Data as given in ChEMBL document CHEMBL4011584, “Overcoming drug resistance by cell-penetrating peptide-mediated delivery of a doxorubicin dimer with high DNA-binding affinity” (Eur J Med Chem, 2017).
One block for each compound: values may come before it. The source made the active and inactive calls. The rule behind the calls is not given here.

Columns and labels:
[1] = Binding affinity to Cy5-labelled-36 base pair double stranded DNA (unknown origin) measured under infrared laser light by microscale thermophoresis
Procedure, shortened: (§1)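 Microscale thermophoresis: 50 nM Cy5-labeled DNA titrated with ligand in 50 mM Tris pH 6.5, 15 mM NaCl, 10 mM MgCl2, 0.05 % Tween 20. IR laser at 10 % intensity, starting from room temperature. Fluorescence signals fitted assuming 1:1 binding to give Ka/EC50.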

[2] = Binding affinity to Cy5-labelled-12 base pair double stranded DNA (unknown origin) measured under infrared laser light by microscale thermophoresis; procedure, shortened: as §1
[3] = Antiproliferative activity against human Kelly cells after 72 hrs by CellTiter-Glo luminescent cell viability assay; assay type: functional, cell-based
Procedure, shortened: (§2)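 1×10^3 cells/well, allowed to attach 24 h, then exposed 72 h to 0.05-20 µM drug. Viability by ATP luminescence (CellTiter-Glo) relative to untreated controls with medium correction. IC50 read from log-concentration survival curves, independent triplicates. Kelly-WT and doxorubicin-selected Kelly-ADR (tenfold resistant) cultured in RPMI1640 with 10 % FCS, 2 mM glutamine and pen/strep at 37°C, 5 % CO2.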

[4] = Antiproliferative activity against human adriamycin-resistant Kelly cells after 72 hrs by CellTiter-Glo luminescent cell viability assay; assay type: functional, cell-based; procedure, shortened: as §2
[5] = Drug uptake in human Kelly cells at 10 uM after 24 hrs by fluorescence confocal microscopic method; assay type: ADME, cell-based
Procedure, shortened: (§3)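 Live Kelly-WT or Kelly-ADR cells (1×10^4/well) exposed to 10 µM drug for 24 or 72 h at 37°C, 5 % CO2. Imaged by confocal laser scanning microscopy with a 63× water objective. Red signal is anthracycline-associated fluorescence.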

[6] = Drug uptake in human adriamycin-resistant Kelly cells at 10 uM after 24 hrs by fluorescence confocal microscopic method; assay type: ADME, cell-based; procedure, shortened: as §3
[7] = Drug uptake in nucleus of human adriamycin-resistant Kelly cells at 10 uM after 24 hrs by fluorescence confocal microscopic method; assay type: ADME; procedure, shortened: as §3
[8] = Drug uptake in human Kelly cells at 10 uM after 72 hrs by fluorescence confocal microscopic method; assay type: ADME, cell-based; procedure, shortened: as §3
[9] = Drug uptake in nucleus of human Kelly cells at 10 uM after 72 hrs by fluorescence confocal microscopic method; assay type: ADME; procedure, shortened: as §3
[10] = Drug uptake in cytosol of adriamycin-resistant human Kelly cells at 10 uM after 72 hrs by fluorescence confocal microscopic method; assay type: ADME; procedure, shortened: as §3
[11] = Drug uptake in nucleus of adriamycin-resistant human Kelly cells at 10 uM after 72 hrs by fluorescence confocal microscopic method; assay type: ADME; procedure, shortened: as §3
[12] = (§4) Drug level treated with (S,S,R,S,S,S,E)-N,N'-((6S,9S,12S,15S,18S,21S,24S,27S)-30-acetamido-1-amino-6-carbamoyl-9,12,15,18,21,24,27-heptakis(3-guanidinopropyl)-1-imino-8,11,14,17,20,23,26,29,37-nonaoxo-32,33-dithia-2,7,10,13,16,19,22,25,28,36-decaazadotetracontane-38,42-diyl)bis(2-((E)-1-((2S,4S)-4-((2R,4S,5S,6S)-4-amino-5-hydroxy-6-methyltetrahydro-2H-pyran-2-yloxy)-2,5,12-trihydroxy-7-methoxy-6,11-dioxo-1,2,3,4,6,11-hexahydrotetracen-2-yl)-2-hydroxyethylideneaminooxy)acetamide)decaacetate at 1 mM in presence of glutathione at 1 min post dose by MALDI-TOF-mass spectroscopic analysis
Procedure, shortened: (§5)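 Conjugate at 1 mM in DPBS pH 7.4 with 10 mM glutathione (tenfold excess), 37°C, shaking at 300 rpm. Disulfide reduction followed by HPLC at 480 nm over 24 h. Cleavage products identified by MALDI-TOF MS.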

[13] = Stability of the compound at pH 5 assessed as doxorubicin formation; assay type: physicochemical; settings: buffer
MCF7 = test: Antiproliferative activity against human MCF7 cells after 72 hrs by CellTiter-Glo luminescent cell viability assay; assay type: functional, cell-based; settings: MCF7, 72 h
[14] = Potency index, ratio of doxorubicin IC50 to compound IC50 for human adriamycin-resistant Kelly cells; assay type: functional
[15] = Drug uptake in human Kelly cell membrane at 10 uM after 24 hrs by fluorescence confocal microscopic method; assay type: ADME, cell-based; procedure, shortened: as §3
[16] = Drug uptake in cytosol of human Kelly cells at 10 uM after 72 hrs by fluorescence confocal microscopic method; assay type: ADME; procedure, shortened: as §3
[17] = Drug uptake in nucleus of human adriamycin-resistant Kelly cells at 10 uM after 72 hrs by DRAQ5-staining based fluorescence confocal microscopic method; assay type: ADME
Procedure, shortened: (§6)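 Kelly-WT or Kelly-ADR cells exposed 72 h to 10 µM drug. Nuclei counterstained with 5 µM DRAQ5 for 5 min before live confocal imaging at 37°C, 5 % CO2. Nuclear localization scored by overlay (colocalization) with the DRAQ5 signal.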

[18] = Drug uptake in nucleus of human Kelly cells at 10 uM after 72 hrs by DRAQ5-staining based fluorescence confocal microscopic method; assay type: ADME; procedure, shortened: as §6
[19] = Drug uptake in adriamycin-resistant human Kelly cell membranes at 10 uM after 72 hrs by fluorescence confocal microscopic method; assay type: ADME; procedure, shortened: as §3
[20] = as §4, with “3 hrs” for “1 min”; procedure, shortened: as §5
[21] = Potency index, ratio of doxorubicin Ka to compound Ka for binding affinity to Cy5-labelled-36 base pair double stranded DNA (unknown origin)
[22] = Potency index, ratio of doxorubicin EC50 to compound EC50 for binding affinity to Cy5-labelled-36 base pair double stranded DNA (unknown origin)
[23] = as §4, with “after 24 hrs” for “at 1 min post dose”; procedure, shortened: as §5

- EC50 [1]: 1160 nM
- Kd [1]: 1130 nM
- Activity [2]: inactive
- Drug uptake [5]: Active
- Drug uptake [6]: Active
- Drug uptake [7]: Active
- Drug uptake [8]: Active
- Drug uptake [9]: Active
- Drug uptake [10]: Not Active
- Drug uptake [11]: Not Active
Structure (SMILES): COc1cccc2c1C(=O)c1c(O)c3c(c(O)c1C2=O)C[C@@](O)(C(=O)CO)C[C@@H]3O[C@H]1C[C@H](N)[C@H](O)[C@H](C)O1 [DOXORUBICIN]
- IC50 [3]: 180 nM
- IC50 [4]: 6.57 µM

Structure (SMILES): COc1cccc2c1C(=O)c1c(O)c3c(c(O)c1C2=O)C[C@@](O)(/C(CO)=N/OCC(=O)NCCCC[C@H](NC(=O)CO/N=C(\CO)[C@]1(O)Cc2c(O)c4c(c(O)c2[C@@H](O[C@H]2C[C@H](N)[C@H](O)[C@H](C)O2)C1)C(=O)c1c(OC)cccc1C4=O)C(=O)NCCS)C[C@@H]3O[C@H]1C[C@H](N)[C@H](O)[C@H](C)O1
- Drug metabolism [12]: Metabolite detected

- Stability [13]: Stable
- IC50 (MCF7): 3.66 µM
- Drug uptake [15]: Active
- Drug uptake [5]: Active
- Drug uptake [6]: Active
- Drug uptake [8]: Active
- Drug uptake [16]: Active
- Drug uptake [11]: Active
- Drug uptake [17]: Active
- Drug uptake [18]: Active
- Drug uptake [19]: Active
Structure (SMILES): CC(=O)O.CC(=O)O.CC(=O)O.CC(=O)O.CC(=O)O.CC(=O)O.CC(=O)O.CC(=O)O.CC(=O)O.CC(=O)O.COc1cccc2c1C(=O)c1c(O)c3c(c(O)c1C2=O)C[C@@](O)(/C(CO)=N/OCC(=O)NCCCC[C@H](NC(=O)CO/N=C(\CO)[C@]1(O)Cc2c(O)c4c(c(O)c2[C@@H](O[C@H]2C[C@H](N)[C@H](O)[C@H](C)O2)C1)C(=O)c1c(OC)cccc1C4=O)C(=O)NCCSSC[C@H](NC(C)=O)C(=O)N[C@@H](CCCNC(=N)N)C(=O)N[C@@H](CCCNC(=N)N)C(=O)N[C@@H](CCCNC(=N)N)C(=O)N[C@@H](CCCNC(=N)N)C(=O)N[C@@H](CCCNC(=N)N)C(=O)N[C@@H](CCCNC(=N)N)C(=O)N[C@@H](CCCNC(=N)N)C(=O)N[C@@H](CCCNC(=N)N)C(N)=O)C[C@@H]3O[C@H]1C[C@H](N)[C@H](O)[C@H](C)O1
- IC50 [3]: 2470 nM
- IC50 [4]: 2.76 µM
- Ratio IC50 [14]: 3

Structure (SMILES): CC(=O)N[C@@H](CS)C(=O)N[C@@H](CCCNC(=N)N)C(=O)N[C@@H](CCCNC(=N)N)C(=O)N[C@@H](CCCNC(=N)N)C(=O)N[C@@H](CCCNC(=N)N)C(=O)N[C@@H](CCCNC(=N)N)C(=O)N[C@@H](CCCNC(=N)N)C(=O)N[C@@H](CCCNC(=N)N)C(=O)N[C@@H](CCCNC(=N)N)C(N)=O
- IC50 (MCF7): ≥ 100 µM
- IC50 [3]: ≥ 100000 nM
- IC50 [4]: ≥ 100 µM

Structure (SMILES): COc1cccc2c1C(=O)c1c(O)c3c(c(O)c1C2=O)C[C@@](O)(/C(CO)=N/OCC(=O)NCCCC[C@H](NC(=O)CO/N=C(\CO)[C@]1(O)Cc2c(O)c4c(c(O)c2[C@@H](O[C@H]2C[C@H](N)[C@H](O)[C@H](C)O2)C1)C(=O)c1c(OC)cccc1C4=O)C(=O)NCCSSC[C@H](NC(=O)CC[C@@H](N)C(=O)O)C(=O)NCC(=O)O)C[C@@H]3O[C@H]1C[C@H](N)[C@H](O)[C@H](C)O1
- Drug metabolism [20]: Metabolite detected

- EC50 [1]: 150 nM
- Ka [1]: 7.9 ×10⁶ /M
- Kd [1]: 126 nM
- Activity [2]: inactive
- Ratio [21]: 10
- Ratio EC50 [22]: 10
- IC50 (MCF7): 6.73 µM
Structure (SMILES): COc1cccc2c1C(=O)c1c(O)c3c(c(O)c1C2=O)C[C@@](O)(/C(CO)=N/OCC(=O)NCCCC[C@H](NC(=O)CO/N=C(\CO)[C@]1(O)Cc2c(O)c4c(c(O)c2[C@@H](O[C@H]2C[C@H](N)[C@H](O)[C@H](C)O2)C1)C(=O)c1c(OC)cccc1C4=O)C(=O)NCCSSc1ccccn1)C[C@@H]3O[C@H]1C[C@H](N)[C@H](O)[C@H](C)O1
- IC50 [3]: 1790 nM
- IC50 [4]: 7.33 µM

Structure (SMILES): COc1cccc2c1C(=O)c1c(O)c3c(c(O)c1C2=O)C[C@@](O)(/C(CO)=N/OCC(=O)NCCCC[C@H](NC(=O)CO/N=C(\CO)[C@]1(O)Cc2c(O)c4c(c(O)c2[C@@H](O[C@H]2C[C@H](N)[C@H](O)[C@H](C)O2)C1)C(=O)c1c(OC)cccc1C4=O)C(=O)NCCSSCCNC(=O)[C@H](CCCCNC(=O)CO/N=C(\CO)[C@]1(O)Cc2c(O)c4c(c(O)c2[C@@H](O[C@H]2C[C@H](N)[C@H](O)[C@H](C)O2)C1)C(=O)c1c(OC)cccc1C4=O)NC(=O)CO/N=C(\CO)[C@]1(O)Cc2c(O)c4c(c(O)c2[C@@H](O[C@H]2C[C@H](N)[C@H](O)[C@H](C)O2)C1)C(=O)c1c(OC)cccc1C4=O)C[C@@H]3O[C@H]1C[C@H](N)[C@H](O)[C@H](C)O1
- Drug metabolism [23]: Metabolite detected
